Test results taken from ChEMBL document CHEMBL1128374, “Preparation and in vitro activities of ethers of [D-serine]8-cyclosporin” (J Med Chem, 1995).
In brackets after ≈: the same amount, converted by molar mass.

Key:
Assay type in all cases: functional
Mus musculus [1] = species on record: Mus musculus; experiment: In vitro inhibition of interleukin-2 (IL-2) production induced by stimulating lymphocytes derived from mouse spleens with the […]; conditions: Spleen
Method in brief: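 Compounds added with concanavalin A to the primary culture; supernatants collected at 48 h. IL-2 content measured by growth of IL-2-dependent CTLL cells, read as tritiated thymidine incorporation after 48 h. IC50 determined, with cyclosporin A run in parallel.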

Mus musculus [2] = species on record: Mus musculus; experiment: In vitro efficacy on humoral immune response by Mishell-Dutton assay (MD).
Method in brief: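 Spleen lymphocytes from female OF1 mice (ca. 10 x 10^6) cultured 3 days with sheep erythrocytes (ca. 30 x 10^6) and test compound. Cells then plated on agar with fresh erythrocytes; plaques form by complement lysis. Read-out is the count of antibody-producing plaque-forming cells. Cyclosporin A run in parallel.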

Mus musculus [3] = species on record: Mus musculus; experiment: In vitro efficacy to suppress lymphocyte proliferation as measured by the incorporation of a labeled precursor ([3H]- thymidine) into DNA in Mixed Lymphocyte reaction (MLR).
Method in brief: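 Cells from spleens of female CBA mice aged 8–10 weeks (ca. 5 x 10^5). Compounds made up at 20 mg/mL in 9:1 (v/v) ethanol/Tween 80, then diluted in saline before adding to medium. Four concentrations per compound across 1.8–1000 ng/mL, in triplicate cultures. IC50 is the calculated concentration giving 50% inhibition of proliferation. Cyclosporin A run in parallel as control.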

SMILES | IC50 (Mus musculus [1]) | IC50 (Mus musculus [2]) | IC50 (Mus musculus [3])
C/C=C/C[C@@H](C)[C@@H](O)[C@H]1C(=O)N[C@@H](CC)C(=O)N(C)CC(=O)N(C)[C@@H](CC(C)C)C(=O)N[C@@H](C(C)C)C(=O)N(C)[C@@H](CC(C)C)C(=O)N[C@@H](C)C(=O)N[C@H](COCCNS(=O)(=O)c2cccc3c(N(C)C)cccc23)C(=O)N(C)[C@@H](CC(C)C)C(=O)N(C)[C@@H](CC(C)C)C(=O)N(C)[C@@H](C(C)C)C(=O)N1C | 0.057 µg/mL (≈ 0.0381 µM) | 0.048 µg/mL (≈ 0.0321 µM) | 0.11 µg/mL (≈ 0.0736 µM)
C/C=C/C[C@@H](C)[C@@H](O)[C@H]1C(=O)N[C@@H](CC)C(=O)N(C)CC(=O)N(C)[C@@H](CC(C)C)C(=O)N[C@@H](C(C)C)C(=O)N(C)[C@@H](CC(C)C)C(=O)N[C@@H](C)C(=O)N[C@H](COCC(=O)OC(C)(C)C)C(=O)N(C)[C@@H](CC(C)C)C(=O)N(C)[C@@H](CC(C)C)C(=O)N(C)[C@@H](C(C)C)C(=O)N1C | > 1 µg/mL | 0.41 µg/mL (≈ 0.308 µM) | 0.24 µg/mL (≈ 0.18 µM)
C/C=C/C[C@@H](C)[C@@H](O)[C@H]1C(=O)N[C@@H](CC)C(=O)N(C)CC(=O)N(C)[C@@H](CC(C)C)C(=O)N[C@@H](C(C)C)C(=O)N(C)[C@@H](CC(C)C)C(=O)N[C@@H](C)C(=O)N[C@H](COCC(=O)O)C(=O)N(C)[C@@H](CC(C)C)C(=O)N(C)[C@@H](CC(C)C)C(=O)N(C)[C@@H](C(C)C)C(=O)N1C | 0.53 µg/mL (≈ 0.415 µM) | 0.48 µg/mL (≈ 0.376 µM) | 0.44 µg/mL (≈ 0.345 µM)
C/C=C/C[C@@H](C)[C@@H](O)[C@H]1C(=O)N[C@@H](CC)C(=O)N(C)CC(=O)N(C)[C@@H](CC(C)C)C(=O)N[C@@H](C(C)C)C(=O)N(C)[C@@H](CC(C)C)C(=O)N[C@@H](C)C(=O)N[C@H](COC)C(=O)N(C)[C@@H](CC(C)C)C(=O)N(C)[C@@H](CC(C)C)C(=O)N(C)[C@@H](C(C)C)C(=O)N1C | 0.024 µg/mL (≈ 0.0195 µM) | < 0.01 µg/mL | < 0.008 µg/mL
C/C=C/C[C@@H](C)[C@@H](O)[C@H]1C(=O)N[C@@H](CC)C(=O)N(C)CC(=O)N(C)[C@@H](CC(C)C)C(=O)N[C@@H](C(C)C)C(=O)N(C)[C@@H](CC(C)C)C(=O)N[C@@H](C)C(=O)N[C@H](COCc2ccccc2)C(=O)N(C)[C@@H](CC(C)C)C(=O)N(C)[C@@H](CC(C)C)C(=O)N(C)[C@@H](C(C)C)C(=O)N1C | 0.095 µg/mL (≈ 0.0726 µM) | 0.46 µg/mL (≈ 0.351 µM) | 0.25 µg/mL (≈ 0.191 µM)
C=C(COC[C@H]1NC(=O)[C@H](C)NC(=O)[C@H](CC(C)C)N(C)C(=O)[C@H](C(C)C)NC(=O)[C@H](CC(C)C)N(C)C(=O)CN(C)C(=O)[C@H](CC)NC(=O)[C@H]([C@H](O)[C@H](C)C/C=C/C)N(C)C(=O)[C@H](C(C)C)N(C)C(=O)[C@H](CC(C)C)N(C)C(=O)[C@H](CC(C)C)N(C)C1=O)C(=O)OC | 0.1 µg/mL (≈ 0.0759 µM) | 0.016 µg/mL (≈ 0.0122 µM) | 0.04 µg/mL (≈ 0.0304 µM)
C/C=C/C[C@@H](C)[C@@H](O)[C@H]1C(=O)N[C@@H](CC)C(=O)N(C)CC(=O)N(C)[C@@H](CC(C)C)C(=O)N[C@@H](C(C)C)C(=O)N(C)[C@@H](CC(C)C)C(=O)N[C@@H](C)C(=O)N[C@H](COCCC2OCCO2)C(=O)N(C)[C@@H](CC(C)C)C(=O)N(C)[C@@H](CC(C)C)C(=O)N(C)[C@@H](C(C)C)C(=O)N1C | 0.086 µg/mL (≈ 0.0652 µM) | 0.105 µg/mL (≈ 0.0796 µM) | 0.117 µg/mL (≈ 0.0887 µM)
C=C(CO)COC[C@H]1NC(=O)[C@H](C)NC(=O)[C@H](CC(C)C)N(C)C(=O)[C@H](C(C)C)NC(=O)[C@H](CC(C)C)N(C)C(=O)CN(C)C(=O)[C@H](CC)NC(=O)[C@H]([C@H](O)[C@H](C)C/C=C/C)N(C)C(=O)[C@H](C(C)C)N(C)C(=O)[C@H](CC(C)C)N(C)C(=O)[C@H](CC(C)C)N(C)C1=O | 0.048 µg/mL (≈ 0.0372 µM) | 0.032 µg/mL (≈ 0.0248 µM) | < 0.008 µg/mL
C/C=C/C[C@@H](C)[C@@H](O)[C@H]1C(=O)N[C@@H](CC)C(=O)N(C)CC(=O)N(C)[C@@H](CC(C)C)C(=O)N[C@@H](C(C)C)C(=O)N(C)[C@@H](CC(C)C)C(=O)N[C@@H](C)C(=O)N[C@H](COCCOCCO)C(=O)N(C)[C@@H](CC(C)C)C(=O)N(C)[C@@H](CC(C)C)C(=O)N(C)[C@@H](C(C)C)C(=O)N1C | 0.075 µg/mL (≈ 0.0574 µM) | 0.035 µg/mL (≈ 0.0268 µM) | 0.17 µg/mL (≈ 0.13 µM)
C/C=C/C[C@@H](C)[C@@H](O)[C@H]1C(=O)N[C@@H](CC)C(=O)N(C)CC(=O)N(C)[C@@H](CC(C)C)C(=O)N[C@@H](C(C)C)C(=O)N(C)[C@@H](CC(C)C)C(=O)N[C@@H](C)C(=O)N[C@H](CO)C(=O)N(C)[C@@H](CC(C)C)C(=O)N(C)[C@@H](CC(C)C)C(=O)N(C)[C@@H](C(C)C)C(=O)N1C | < 0.008 µg/mL | 0.026 µg/mL (≈ 0.0213 µM) | < 0.008 µg/mL
C/C=C/C[C@@H](C)[C@@H](O)[C@H]1C(=O)N[C@@H](CC)C(=O)N(C)CC(=O)N(C)[C@@H](CC(C)C)C(=O)N[C@@H](C(C)C)C(=O)N(C)[C@@H](CC(C)C)C(=O)N[C@@H](C)C(=O)N[C@H](COCCOC(C)=O)C(=O)N(C)[C@@H](CC(C)C)C(=O)N(C)[C@@H](CC(C)C)C(=O)N(C)[C@@H](C(C)C)C(=O)N1C | 0.012 µg/mL (≈ 0.0092 µM) | 0.028 µg/mL (≈ 0.0215 µM) | 0.018 µg/mL (≈ 0.0138 µM)
C=C(CCl)COC[C@H]1NC(=O)[C@H](C)NC(=O)[C@H](CC(C)C)N(C)C(=O)[C@H](C(C)C)NC(=O)[C@H](CC(C)C)N(C)C(=O)CN(C)C(=O)[C@H](CC)NC(=O)[C@H]([C@H](O)[C@H](C)C/C=C/C)N(C)C(=O)[C@H](C(C)C)N(C)C(=O)[C@H](CC(C)C)N(C)C(=O)[C@H](CC(C)C)N(C)C1=O | > 0.1 µg/mL | 0.23 µg/mL (≈ 0.176 µM) | 0.27 µg/mL (≈ 0.207 µM)
C/C=C/C[C@@H](C)[C@@H](O)[C@H]1C(=O)N[C@@H](CC)C(=O)N(C)CC(=O)N(C)[C@@H](CC(C)C)C(=O)N[C@@H](C(C)C)C(=O)N(C)[C@@H](CC(C)C)C(=O)N[C@@H](C)C(=O)N[C@H](COCCN)C(=O)N(C)[C@@H](CC(C)C)C(=O)N(C)[C@@H](CC(C)C)C(=O)N(C)[C@@H](C(C)C)C(=O)N1C | 0.38 µg/mL (≈ 0.301 µM) | 0.095 µg/mL (≈ 0.0753 µM) | 0.22 µg/mL (≈ 0.174 µM)
C#CCOC[C@H]1NC(=O)[C@H](C)NC(=O)[C@H](CC(C)C)N(C)C(=O)[C@H](C(C)C)NC(=O)[C@H](CC(C)C)N(C)C(=O)CN(C)C(=O)[C@H](CC)NC(=O)[C@H]([C@H](O)[C@H](C)C/C=C/C)N(C)C(=O)[C@H](C(C)C)N(C)C(=O)[C@H](CC(C)C)N(C)C(=O)[C@H](CC(C)C)N(C)C1=O | 0.09 µg/mL (≈ 0.0716 µM) | 0.036 µg/mL (≈ 0.0286 µM) | 0.072 µg/mL (≈ 0.0573 µM)
C/C=C/C[C@@H](C)[C@@H](O)[C@H]1C(=O)N[C@@H](CC)C(=O)N(C)CC(=O)N(C)[C@@H](CC(C)C)C(=O)N[C@@H](C(C)C)C(=O)N(C)[C@@H](CC(C)C)C(=O)N[C@@H](C)C(=O)N[C@H](COCC(C)CO)C(=O)N(C)[C@@H](CC(C)C)C(=O)N(C)[C@@H](CC(C)C)C(=O)N(C)[C@@H](C(C)C)C(=O)N1C (some centres undefined) | 0.017 µg/mL (≈ 0.0132 µM) | 0.024 µg/mL (≈ 0.0186 µM) | 0.013 µg/mL (≈ 0.0101 µM)
C/C=C/C[C@@H](C)[C@@H](O)[C@H]1C(=O)N[C@@H](CC)C(=O)N(C)CC(=O)N(C)[C@@H](CC(C)C)C(=O)N[C@@H](C(C)C)C(=O)N(C)[C@@H](CC(C)C)C(=O)N[C@@H](C)C(=O)N[C@H](COCC(N)=O)C(=O)N(C)[C@@H](CC(C)C)C(=O)N(C)[C@@H](CC(C)C)C(=O)N(C)[C@@H](C(C)C)C(=O)N1C | 0.07 µg/mL (≈ 0.0549 µM) | 0.063 µg/mL (≈ 0.0494 µM) | 0.064 µg/mL (≈ 0.0502 µM)
C=C(COC[C@H]1NC(=O)[C@H](C)NC(=O)[C@H](CC(C)C)N(C)C(=O)[C@H](C(C)C)NC(=O)[C@H](CC(C)C)N(C)C(=O)CN(C)C(=O)[C@H](CC)NC(=O)[C@H]([C@H](O)[C@H](C)C/C=C/C)N(C)C(=O)[C@H](C(C)C)N(C)C(=O)[C@H](CC(C)C)N(C)C(=O)[C@H](CC(C)C)N(C)C1=O)CO[Si](C)(C)C(C)(C)C | > 1 µg/mL | > 1 µg/mL | 0.45 µg/mL (≈ 0.321 µM)
C/C=C/C[C@@H](C)[C@@H](O)[C@H]1C(=O)N[C@@H](CC)C(=O)N(C)CC(=O)N(C)[C@@H](CC(C)C)C(=O)N[C@@H](C(C)C)C(=O)N(C)[C@@H](CC(C)C)C(=O)N[C@@H](C)C(=O)N[C@H](COCCO)C(=O)N(C)[C@@H](CC(C)C)C(=O)N(C)[C@@H](CC(C)C)C(=O)N(C)[C@@H](C(C)C)C(=O)N1C [OXECLOSPORIN] | 0.006 µg/mL (≈ 0.00475 µM) | 0.018 µg/mL (≈ 0.0143 µM) | < 0.008 µg/mL
